Experimental data gathered from unrelated publications.
MTNR1A: Melatonin receptor type 1A (MTNR1A, Homo sapiens, UniProt P48039)
FAAH: Fatty-acid amide hydrolase 1 (FAAH, Homo sapiens, UniProt O00519)
MMP3: Stromelysin-1 (MMP3, Homo sapiens, UniProt P08254)
PTGS1: Prostaglandin G/H synthase 1 (PTGS1, Homo sapiens, UniProt P23219)
CCKBR: Gastrin/cholecystokinin type B receptor (CCKBR, Homo sapiens, UniProt P32239)

SMILES	target	test	setting	inhibition [%]
O=C(Nc1cccnn1)N1CCN([C@@H]2CCOc3cc(C(F)(F)F)ccc32)CC1	MTNR1A	ligand displacement	20 µM	16
CN(C(=O)Oc1nsnc1N1CCCCC1)c1ccc(F)cc1	FAAH	enzyme activity, inhibitor	10 µM, cell membranes	22
N=C(N)c1ccc2cc(OC(=O)c3ccc(N=C(N)N)cc3)ccc2c1	MMP3	enzyme activity, inhibitor	10 µM	0
CC(C)N1CCC[C@H]1CNC(=O)c1cn(C2CCCC2)c(=O)c2c1c1ccccc1n2C	MTNR1A	ligand displacement, radioligand	10 µM	37
CC(C)C[C@H](NC(=O)[C@H](Cc1ccccc1)NC(=O)c1cnccn1)B(O)O	Complement C1r subcomponent (Homo sapiens, UniProt P00736)	enzyme activity, inhibitor	33 µM	44.5
COc1cccc(N(C)C(=O)Oc2nsnc2N2CCCCC2)c1	FAAH	enzyme activity, inhibitor	10 µM, cell membranes	17
Clc1ccc2c(C3CCN(CCc4c[nH]c5ccccc45)CC3)c[nH]c2c1	PTGS1	enzyme activity, inhibitor	10 µM	31
c1ccc(OCc2cc(OC[C@@H]3CCN3)on2)cc1	Sigma intracellular receptor 2 (Tmem97, Rattus norvegicus, UniProt Q5U3Y7)	ligand displacement, radioligand	10 µM	< 50
COc1ccc(S(=O)(=O)N(CC(=O)NO)CC(C)C)cc1	MMP3	enzyme activity, inhibitor	1 µM	100
Cn1cc(-c2cccc(N3CCc4c(sc5c4CC(C)(C)C5)C3=O)c2CO)cc(Nc2ccncn2)c1=O	Aurora kinase A (AURKA, Homo sapiens, UniProt O14965)	enzyme activity, inhibitor	1 µM	3
CN(C(=O)Oc1nsnc1N1CCCCC1)c1ccc([N+](=O)[O-])cc1	FAAH	enzyme activity, inhibitor	10 µM, cell membranes	19
C#Cc1n[nH]c2c(-c3cn(C(C)c4ccccn4)c(=O)[nH]c3=O)cc(F)cc12 (stereo not drawn)	Rho-associated protein kinase 1 (ROCK1, Homo sapiens, UniProt Q13464)	enzyme activity, inhibitor	1 µM	-2.6
O=C(Cc1c[nH]c2cc(Cl)ccc12)N1CCC(n2ccnc2)CC1	Trypanothione synthetase (Trypanosoma cruzi, UniProt Q9GT49)	enzyme activity, inhibitor, absorbance	25 µM	6.2
CCN(CC)CCCC[C@H](NC(=O)[C@H](CC(C)C)NC(=O)[C@H](C)NC(=O)[C@H](Cc1ccccc1)NC(=O)c1ccc(C(C)(C)C)cc1)C(=O)N[C@@H](CO)C(=O)OC	MTNR1A	ligand displacement, radioligand	10 µM	8
c1ccc(C(NCCNC(c2ccccc2)c2ccccc2)c2ccccc2)cc1	PTGS1	enzyme activity, inhibitor	10 µM	66
CN(C(=O)Oc1nsnc1N1CCCCC1)c1ccc(Cl)cc1	FAAH	enzyme activity, inhibitor	10 µM, cell membranes	16
Cc1ncc(C)n2nc(/C=C/c3nc(N4CCCC4)cc(N4CCOCC4)n3)nc12	PTGS1	enzyme activity, inhibitor	10 µM	10

SMILES	target	test	setting	inhibition [%]
CN(C(=O)Oc1nsnc1N1CCCCC1)c1cccc(F)c1	FAAH	enzyme activity, inhibitor	10 µM, cell membranes	48
COc1cc(Nc2ncc(F)c(Nc3ccc4c(n3)NC(=O)C(C)(C)O4)n2)cc(OC)c1OC	Serine/threonine-protein kinase ULK3 (ULK3, Homo sapiens, UniProt Q6PHR2)	binding	10 µM	100
CC(C)Cn1cnc2c(N)nc3ccccc3c21	MTNR1A	ligand displacement, radioligand	10 µM	32
CN(C(=O)Oc1nsnc1N1CCCCC1)C1CCCCC1	FAAH	enzyme activity, inhibitor	10 µM, cell membranes	16
COc1ccc(S(=O)(=O)N2CCCCC2)cc1C	CCKBR	ligand displacement, radioligand	10 µM	< 30
COCCN(CCOC)C(=O)[C@@]12C[C@@H]1[C@@H](n1cnc3c(NC(C4CC4)C4CC4)nc(Cl)nc31)[C@H](O)[C@@H]2O	5-hydroxytryptamine receptor 2C (HTR2C, Homo sapiens, UniProt P28335)	ligand displacement, radioligand	10 µM	38
COCc1c(-c2cc3cc(C)cc(OC)c3s2)c2c(N)ncnn2c1CN1CCNC(=O)C1	B1 bradykinin receptor (BDKRB1, Homo sapiens, UniProt P46663)	ligand displacement, radioligand	10 µM	5
Cc1cccc(N(C)C(=O)Oc2nsnc2N2CCCCC2)c1	FAAH	enzyme activity, inhibitor	10 µM, cell membranes	9
CN(CCN1CCC(OC(=O)Nc2ccccc2-c2ccccc2)CC1)C(=O)c1ccc(CN2CCC(C(N)=O)CC2)cc1	CCKBR	ligand displacement, radioligand	1 µM	-9
CCOC(=O)c1ccc(OC(=O)CCCCCNC(=N)N)cc1	MMP3	enzyme activity, inhibitor	10 µM	18
Cn1cc(-c2cc(F)cc(N3CCn4c(cc5c4CCCC5)C3=O)c2CO)cc(Nc2ccc(N3CCN(C4COC4)CC3)cn2)c1=O	Mitogen-activated protein kinase kinase kinase 8 (MAP3K8, Homo sapiens, UniProt P41279)	enzyme activity, inhibitor	0.1 µM	17
C[C@@H](O)[C@H](N)C(=O)N1CCC[C@H]1C(=O)N1CCC[C@H]1C(=O)N[C@H](C(N)=O)[C@@H](C)O	FAAH	enzyme activity, inhibitor	30 µM	-15
CN(C(=O)Oc1nsnc1N1CCCCC1)c1ccccc1[N+](=O)[O-]	FAAH	enzyme activity, inhibitor	10 µM, cell membranes	46
C#Cc1n[nH]c2c(-c3cn([C@@H](C)c4ccccc4)c(=O)[nH]c3=O)cc(F)cc12	Aurora kinase C (AURKC, Homo sapiens, UniProt Q9UQB9)	enzyme activity, inhibitor	0.1 µM	-1.2
CN(C)C(=O)COC(=O)Cc1ccc(OC(=O)c2ccc(NC(=N)N)cc2)cc1	MMP3	enzyme activity, inhibitor	10 µM	27
C[C@H](C(=O)N[C@H]1COc2ccccc2[C@@H]1S(C)(=O)=O)c1ccc(F)cc1	CCKBR	cell-free assay	10 µM	7
